ChEMBL document CHEMBL5724801, “EUbOPEN Chemogenomics Library - Multiplex” (2024)
Values joined by “and” are separate entries in the source; they are usually repeats but may differ in a detail not shown here. Equal values may be shown once.

Tested on: U2OS
Experiment: Multiplex assay against U2OS
Format: toxicity, cell-based
Conditions: human
Summary of the method: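 Cells stained live at seeding with Hoechst33342, BioTracker Green Microtubule Cytoskeleton Dye, MitoTracker Red and Annexin V Alexa Fluor 680 were imaged on a CQ1 microscope at 37°C and 5% CO2 after compound addition. Their classification by CellPathfinder machine-learning gating ran from Hoechst high-intensity objects versus normal cells, to healthy, pyknosed or fragmented nuclei among normal cells, to mitotic or apoptotic among pyknosed cells. Tubulin, mitochondrial-mass and membrane-permeability phenotypes are per cents of healthy-nucleus cells.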

[1] = 12 h, 1 µM, compound concentration 1 uM
[2] = 12 h, 10 µM, compound concentration 10 uM
[3] = 24 h, 1 µM, compound concentration 1 uM
[4] = 24 h, 10 µM, compound concentration 10 uM
[5] = 48 h, 1 µM, compound concentration 1 uM
[6] = 48 h, 10 µM, compound concentration 10 uM

## Cl.NCCc1ccc(O)c(O)c1 [DOPAMINE HYDROCHLORIDE]
[1]
  Population Apoptotic (%): 100% and 83%
  Population Fragmented Nuclei (%): 23% and 15%
  Population Healthy Nuclei (%): 67% and 72%
  Population Hoechst High Intensity Objects (%): 3% and 1%
  Population Membrane Permeable-Phenotype (%): 5% and 8%
  Population Mitochondria Different-Phenotype (%): 1% and 2%
  Population Mitotic Cells (%): 0% and 16%
  Population Normal (%): 96% and 98%
  Population Pyknosed Nuclei (%): 9% and 11%
  Population Tubulin-Different-Phenotype (%): 2% and 5%
  Total Cell Count: 237 and 104
[2]
  Population Apoptotic (%): 80% and 75%
  Population Fragmented Nuclei (%): 21% and 18%
  Population Healthy Nuclei (%): 65% and 76%
  Population Hoechst High Intensity Objects (%): 3% and 0%
  Population Membrane Permeable-Phenotype (%): 2% and 4%
  Population Mitochondria Different-Phenotype (%): 1%
  Population Mitotic Cells (%): 20% and 25%
  Population Normal (%): 96% and 100%
  Population Pyknosed Nuclei (%): 12% and 4%
  Population Tubulin-Different-Phenotype (%): 1%
  Total Cell Count: 204 and 95
[3]
  Population Apoptotic (%): 90% and 80%
  Population Fragmented Nuclei (%): 18% and 14%
  Population Healthy Nuclei (%): 69% and 77%
  Population Hoechst High Intensity Objects (%): 4% and 1%
  Population Membrane Permeable-Phenotype (%): 7% and 4%
  Population Mitochondria Different-Phenotype (%): 2% and 1%
  Population Mitotic Cells (%): 10% and 20%
  Population Normal (%): 95% and 98%
  Population Pyknosed Nuclei (%): 11% and 7%
  Population Tubulin-Different-Phenotype (%): 5% and 2%
  Total Cell Count: 263 and 132
[4]
  Population Apoptotic (%): 92% and 87%
  Population Fragmented Nuclei (%): 18% and 15%
  Population Healthy Nuclei (%): 70% and 77%
  Population Hoechst High Intensity Objects (%): 2% and 0%
  Population Membrane Permeable-Phenotype (%): 4% and 1%
  Population Mitochondria Different-Phenotype (%): 0%
  Population Mitotic Cells (%): 8% and 12%
  Population Normal (%): 97% and 99%
  Population Pyknosed Nuclei (%): 10% and 7%
  Population Tubulin-Different-Phenotype (%): 1%
  Total Cell Count: 245 and 111
[5]
  Population Apoptotic (%): 90% and 89%
  Population Fragmented Nuclei (%): 17% and 14%
  Population Healthy Nuclei (%): 70% and 73%
  Population Hoechst High Intensity Objects (%): 2%
  Population Membrane Permeable-Phenotype (%): 5% and 7%
  Population Mitochondria Different-Phenotype (%): 3% and 4%
  Population Mitotic Cells (%): 9% and 10%
  Population Normal (%): 97%
  Population Pyknosed Nuclei (%): 11%
  Population Tubulin-Different-Phenotype (%): 4% and 3%
  Total Cell Count: 363 and 172
[6]
  Population Apoptotic (%): 85% and 100%
  Population Fragmented Nuclei (%): 18% and 14%
  Population Healthy Nuclei (%): 66% and 76%
  Population Hoechst High Intensity Objects (%): 2% and 1%
  Population Membrane Permeable-Phenotype (%): 7% and 2%
  Population Mitochondria Different-Phenotype (%): 3% and 2%
  Population Mitotic Cells (%): 14% and 0%
  Population Normal (%): 97% and 98%
  Population Pyknosed Nuclei (%): 14% and 8%
  Population Tubulin-Different-Phenotype (%): 5% and 2%
  Total Cell Count: 338 and 179

## CNC[C@H](O)c1ccc(O)c(O)c1 [EPINEPHRINE]
[1]
  Population Apoptotic (%): 88% and 80%
  Population Fragmented Nuclei (%): 35% and 17%
  Population Healthy Nuclei (%): 56% and 77%
  Population Hoechst High Intensity Objects (%): 2% and 0%
  Population Membrane Permeable-Phenotype (%): 5% and 7%
  Population Mitochondria Different-Phenotype (%): 1% and 2%
  Population Mitotic Cells (%): 11% and 20%
  Population Normal (%): 97% and 100%
  Population Pyknosed Nuclei (%): 7% and 5%
  Population Tubulin-Different-Phenotype (%): 2% and 4%
  Total Cell Count: 229 and 92
[2]
  Population Apoptotic (%): 92% and 86%
  Population Fragmented Nuclei (%): 41% and 33%
  Population Healthy Nuclei (%): 45% and 50%
  Population Hoechst High Intensity Objects (%): 6% and 9%
  Population Membrane Permeable-Phenotype (%): 7% and 6%
  Population Mitochondria Different-Phenotype (%): 1% and 2%
  Population Mitotic Cells (%): 8% and 13%
  Population Normal (%): 93% and 90%
  Population Pyknosed Nuclei (%): 13% and 15%
  Population Tubulin-Different-Phenotype (%): 4% and 6%
  Total Cell Count: 199 and 105
[3]
  Population Apoptotic (%): 84% and 75%
  Population Fragmented Nuclei (%): 28% and 19%
  Population Healthy Nuclei (%): 64% and 68%
  Population Hoechst High Intensity Objects (%): 2%
  Population Membrane Permeable-Phenotype (%): 6% and 7%
  Population Mitochondria Different-Phenotype (%): 1% and 5%
  Population Mitotic Cells (%): 15% and 25%
  Population Normal (%): 97%
  Population Pyknosed Nuclei (%): 7% and 11%
  Population Tubulin-Different-Phenotype (%): 2% and 1%
  Total Cell Count: 278 and 105
[4]
  Population Apoptotic (%): 94% and 100%
  Population Fragmented Nuclei (%): 39% and 31%
  Population Healthy Nuclei (%): 50% and 45%
  Population Hoechst High Intensity Objects (%): 9% and 11%
  Population Membrane Permeable-Phenotype (%): 11% and 2%
  Population Mitochondria Different-Phenotype (%): 5% and 0%
  Population Mitotic Cells (%): 5% and 0%
  Population Normal (%): 90% and 88%
  Population Pyknosed Nuclei (%): 10% and 22%
  Population Tubulin-Different-Phenotype (%): 6% and 2%
  Total Cell Count: 195 and 96
[5]
  Population Apoptotic (%): 87% and 92%
  Population Fragmented Nuclei (%): 24% and 18%
  Population Healthy Nuclei (%): 66% and 72%
  Population Hoechst High Intensity Objects (%): 0%
  Population Membrane Permeable-Phenotype (%): 9% and 4%
  Population Mitochondria Different-Phenotype (%): 5% and 3%
  Population Mitotic Cells (%): 12% and 7%
  Population Normal (%): 99%
  Population Pyknosed Nuclei (%): 9%
  Population Tubulin-Different-Phenotype (%): 4% and 2%
  Total Cell Count: 333 and 150
[6]
  Population Apoptotic (%): 92% and 94%
  Population Fragmented Nuclei (%): 41% and 36%
  Population Healthy Nuclei (%): 44% and 40%
  Population Hoechst High Intensity Objects (%): 10% and 17%
  Population Membrane Permeable-Phenotype (%): 15% and 24%
  Population Mitochondria Different-Phenotype (%): 8% and 13%
  Population Mitotic Cells (%): 7% and 5%
  Population Normal (%): 89% and 82%
  Population Pyknosed Nuclei (%): 14% and 23%
  Population Tubulin-Different-Phenotype (%): 10% and 13%
  Total Cell Count: 215 and 87
